Assay results reported in ChEMBL document CHEMBL3244363, “Studies on biologically active halogenated compounds. 1. Synthesis and central nervous system depressant activity of 2-(fluoromethyl)-3-aryl-4(3H)-quinazolinone derivatives” (J Med Chem, 1979).
Activity calls are given as the source filed them. The rule behind the calls is not given here.

How the values were obtained:
Mus musculus [1] = experiment: Induction of CNS depressant activity in ip dosed ddk mouse assessed as loss of righting reflex activity over 20 secs; format: functional; details: Central nervous system
Procedure, shortened: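 Groups of six mice received compound ip as a suspension in CMC solution. Each mouse was laid on its back at 15, 30, 60, 90 and 120 min. The reflex was scored as lost if the animal stayed supine over 20 s. ED50 was estimated from the number of mice losing the reflex.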

Mus musculus [2] = experiment: Induction of CNS depressant activity in ip dosed ddk mouse after 30 mins by rotating rod test; format: functional; details: Central nervous system, 0.5 h
Procedure, shortened: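 Compound was given ip to groups of six mice as a suspension in CMC solution. At 30 min each mouse was set on a rotating rod (3.5 cm diameter, 14 rpm) for 1 min. ED50 was estimated from the number of mice falling off the rod twice during the test.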

Mus musculus [3] = experiment: Induction of CNS depressant activity in ip dosed ddk mouse assessed as protection against maximal electroshock-induced tonic hind limb extensor seizures administered 30 mins prior to electroshock challenge; format: functional; details: Central nervous system
Procedure, shortened: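 Six mice per group were dosed ip with compound suspended in CMC solution. After 30 min, a 25 mA alternating current was delivered through corneal electrodes for 0.15 s. ED50 was estimated from the number of mice protected against the tonic hind limb extensor component.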

Mus musculus [4] = experiment: Induction of CNS depressant activity in ip dosed ddk mouse assessed as protection against pentylenetetrazole-induced tonic extensive convulsions administered 30 mins prior to pentylenetetrazole challenge; format: functional; details: Central nervous system
Procedure, shortened: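 In groups of six mice, compound was injected ip as a suspension in CMC solution. Pentylenetetrazole 125 mg/kg was given sc 30 min later. ED50 was estimated from the number of mice protected against death from tonic extensive convulsions within 1 h of the convulsant.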

[5] = Acute toxicity in ip dosed ddk mouse assessed as lethality after 72 hrs; format: organism-based; details: in vivo
Mus musculus [6] = experiment: Induction of CNS depressant activity in ip dosed ddk mouse assessed as excitation incidence during loss of righting reflex activity over 20 secs; format: functional, organism-based; details: Central nervous system

| SMILES | ED50 (Mus musculus [1]) | ED50 (Mus musculus [2]) | ED50 (Mus musculus [3]) | ED50 (Mus musculus [4]) | MTD at 72 h [5] | Activity (Mus musculus [6]) | LD50 at 72 h [5] |
| --- | --- | --- | --- | --- | --- | --- | --- |
| Cc1ccccc1-n1c(CF)nc2ccc(Cl)cc2c1=O | > 150 mg/kg | > 150 mg/kg | > 150 mg/kg | > 150 mg/kg | ≥ 300 mg/kg | – | – |
| Cc1cc(Cl)ccc1-n1c(CF)nc2ccccc2c1=O | 18.7 mg/kg | – | 14.1 mg/kg | 16.3 mg/kg | – | Active | 432 mg/kg |
| CC(=O)Nc1ccc2nc(CF)n(-c3ccccc3C)c(=O)c2c1 | > 150 mg/kg | > 150 mg/kg | > 150 mg/kg | 75.2 mg/kg | ≥ 300 mg/kg | – | – |
| Cc1ccccc1-n1c(C)nc2ccccc2c1=O [METHAQUALONE] | 31.6 mg/kg | 33.7 mg/kg | 35.2 mg/kg | 36.7 mg/kg | – | – | 542 mg/kg |
| Cc1ccccc1-n1c(CF)nc2ccccc2c1=O | 19.9 mg/kg | 35.1 mg/kg | 25.2 mg/kg | 26.6 mg/kg | – | – | 710 mg/kg |
| Cc1ccccc1-n1c(CF)nc2cccc(Cl)c2c1=O | 95.7 mg/kg | 37.6 mg/kg | 40.3 mg/kg | 34.9 mg/kg | ≥ 300 mg/kg | – | – |
| O=c1c2ccccc2nc(CF)n1-c1ccc(Cl)cc1Cl | 18.7 mg/kg | – | 8.1 mg/kg | 16.3 mg/kg | 100 mg/kg | Active | – |
| Cc1ccccc1-n1c(C)nc2ccc(N)cc2c1=O | 28.1 mg/kg | 27.9 mg/kg | 25.4 mg/kg | 8.1 mg/kg | – | – | – |
| O=c1c2ccccc2nc(CF)n1-c1ccccc1 | 130 mg/kg | 98 mg/kg | 116 mg/kg | 95.3 mg/kg | ≥ 300 mg/kg | – | – |
| Cc1ccccc1-n1c(CF)nc2ccc([N+](=O)[O-])cc2c1=O | > 150 mg/kg | > 150 mg/kg | > 150 mg/kg | > 150 mg/kg | ≥ 300 mg/kg | – | – |
| Cc1ccccc1-n1c(CF)nc2ccc(N)cc2c1=O [AFLOQUALONE] | 35.1 mg/kg | 15.6 mg/kg | 13.3 mg/kg | 5.4 mg/kg | – | – | 315 mg/kg |
| Cc1c(Cl)cccc1-n1c(CF)nc2ccccc2c1=O | 18.4 mg/kg | 15 mg/kg | 15 mg/kg | 16.1 mg/kg | – | – | 1560 mg/kg |
| Cc1cc(Cl)ccc1-n1c(CF)nc2cccc(Cl)c2c1=O | > 150 mg/kg | > 150 mg/kg | > 150 mg/kg | 88.4 mg/kg | ≥ 300 mg/kg | – | – |
